Laboratory results as given in ChEMBL document CHEMBL3124924, “Bifunctional ethyl 2-amino-4-methylthiazole-5-carboxylate derivatives: synthesis and in vitro biological evaluation as antimicrobial and anticancer agents” (2014).
Converted amounts (≈) assume the structure as drawn. The source made the active and inactive calls. No cut-off for these calls is given here.

test system: Candida albicans; test: Antifungal activity against Candida albicans ATCC 10231 assessed as growth inhibition at 1 mg/mL after 48 hrs by agar-cup diffusion method; assay type: functional; conditions: ATCC 10231, 48 h, read-out: DIZ
Summary of the method: (§1)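 Agar-cup diffusion: 1 mL of 6 h broth culture seeded per 100 mL molten sterile agar at 45 °C and poured into plates. 8 mm cups cut, each filled with 0.1 mL of 1 mg/mL test solution. Incubated 37 °C for 24 h, 48 h for C. albicans. DMSO control per organism. Inhibition zone diameter in mm, mean of three measurements.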

`Cc1nc(NC(=S)Nc2ccc(F)cc2)sc1C(=O)NN` and `CCOC(=O)c1sc(NC(=O)Nc2ccccc2)nc1C` cannot be ordered by zone of inhibition at 1000 µg/mL: greater than 13 mm for the first, greater than 13 mm for the second.

`Cc1nc(NC(=O)NC2CCCCC2)sc1C(=O)NN` and `CCOC(=O)c1sc(NS(=O)(=O)c2ccccc2)nc1C` cannot be ordered by zone of inhibition at 1000 µg/mL: greater than 13 mm for the first, greater than 13 mm for the second.

test system: U-251; test: Cytotoxicity against human U251 cells assessed as growth inhibition at 10 uM after 48 hrs by SRB assay; assay type: functional; conditions: U-251, 48 h, read-out: GI
Summary of the method: (§2)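 NCI-60 one-dose primary screen run by the NCI Drug Evaluation Branch across the full 60-line panel. Single high-dose treatment with 48 h continuous drug exposure. Cell growth estimated by sulforhodamine B protein staining. Results given as percent growth of treated cells and expressed as percentage growth inhibition.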

Compared with `Cc1nc(NC(=S)Nc2ccc(F)cc2)sc1C(=O)NN`, `CCOC(=O)c1sc(NC(=O)Nc2ccccc2)nc1C` is higher in inhibition of growth at 10 µM: 5.41% for the first, 9.58% for the second.

`Cc1nc(NC(=O)NC2CCCCC2)sc1C(=O)NN` and `CCOC(=O)c1sc(NS(=O)(=O)c2ccccc2)nc1C` cannot be ordered by inhibition of growth at 10 µM: 2.59% for the first, less than 10% for the second.

test system: SK-MEL-5; test: Cytotoxicity against human SK-MEL-5 cells assessed as growth inhibition at 10 uM after 48 hrs by SRB assay; assay type: functional; conditions: SK-MEL-5, 48 h, read-out: GI; summary of the method: as §2

First: Cc1nc(NC(=S)Nc2ccc(F)cc2)sc1C(=O)NN
Second: CCOC(=O)c1sc(NC(=O)Nc2ccccc2)nc1C
The inhibition of growth at 10 µM of the first is higher: 5.01% for the first, 4.58% for the second.

`Cc1nc(NC(=O)NC2CCCCC2)sc1C(=O)NN` and `CCOC(=O)c1sc(NS(=O)(=O)c2ccccc2)nc1C` cannot be ordered by inhibition of growth at 10 µM: less than 10% for the first, less than 10% for the second.

test system: LOX IMVI; test: Cytotoxicity against human LOXIMVI cells assessed as growth inhibition at 10 uM after 48 hrs by SRB assay; assay type: functional; conditions: read-out: GI; summary of the method: as §2

Going from `Cc1nc(NC(=S)Nc2ccc(F)cc2)sc1C(=O)NN` to `CCOC(=O)c1sc(NC(=O)Nc2ccccc2)nc1C`, the inhibition of growth at 10 µM falls from 6.73% to 4.13%.

`Cc1nc(NC(=O)NC2CCCCC2)sc1C(=O)NN` and `CCOC(=O)c1sc(NS(=O)(=O)c2ccccc2)nc1C` cannot be ordered by inhibition of growth at 10 µM: 7.54% for the first, less than 10% for the second.

test system: SN12C; test: Cytotoxicity against human SN12C cells assessed as growth inhibition at 10 uM after 48 hrs by SRB assay; assay type: functional; conditions: read-out: GI; summary of the method: as §2

First: Cc1nc(NC(=S)Nc2ccc(F)cc2)sc1C(=O)NN
Second: CCOC(=O)c1sc(NC(=O)Nc2ccccc2)nc1C
The inhibition of growth at 10 µM of the first is lower: 2.43% for the first, 4.19% for the second.

`Cc1nc(NC(=O)NC2CCCCC2)sc1C(=O)NN` and `CCOC(=O)c1sc(NS(=O)(=O)c2ccccc2)nc1C` cannot be ordered by inhibition of growth at 10 µM: less than 10% for the first, less than 10% for the second.

test system: A498; test: Cytotoxicity against human A498 cells assessed as growth inhibition at 10 uM after 48 hrs by SRB assay; assay type: functional; conditions: A498, 48 h, read-out: GI; summary of the method: as §2

Compared with `Cc1nc(NC(=S)Nc2ccc(F)cc2)sc1C(=O)NN`, `CCOC(=O)c1sc(NC(=O)Nc2ccccc2)nc1C` is higher in inhibition of growth at 10 µM: less than 10% for the first, 28.9% for the second.

First: Cc1nc(NC(=O)NC2CCCCC2)sc1C(=O)NN
Second: CCOC(=O)c1sc(NS(=O)(=O)c2ccccc2)nc1C
The inhibition of growth at 10 µM of the first is lower: less than 10% for the first, 11.6% for the second.

test system: SR; test: Cytotoxicity against human SR cells assessed as growth inhibition at 10 uM after 48 hrs by SRB assay; assay type: functional; conditions: read-out: GI; summary of the method: as §2

First: Cc1nc(NC(=S)Nc2ccc(F)cc2)sc1C(=O)NN
Second: CCOC(=O)c1sc(NC(=O)Nc2ccccc2)nc1C
The inhibition of growth at 10 µM of the first is lower: less than 10% for the first, 14.3% for the second.

`Cc1nc(NC(=O)NC2CCCCC2)sc1C(=O)NN` and `CCOC(=O)c1sc(NS(=O)(=O)c2ccccc2)nc1C` cannot be ordered by inhibition of growth at 10 µM: less than 10% for the first, less than 10% for the second.

test system: K562; test: Cytotoxicity against human K562 cells assessed as growth inhibition at 10 uM after 48 hrs by SRB assay; assay type: functional; conditions: K562, 48 h, read-out: GI; summary of the method: as §2

Compared with `Cc1nc(NC(=S)Nc2ccc(F)cc2)sc1C(=O)NN`, `CCOC(=O)c1sc(NC(=O)Nc2ccccc2)nc1C` is higher in inhibition of growth at 10 µM: less than 10% for the first, 39% for the second.

`Cc1nc(NC(=O)NC2CCCCC2)sc1C(=O)NN` and `CCOC(=O)c1sc(NS(=O)(=O)c2ccccc2)nc1C` cannot be ordered by inhibition of growth at 10 µM: less than 10% for the first, less than 10% for the second.

test system: not listed separately; test: Cytotoxicity against human Hs578T cells assessed as growth inhibition at 10 uM after 48 hrs by SRB assay; assay type: functional; conditions: Hs-578T, read-out: GI; summary of the method: as §2

Going from `Cc1nc(NC(=S)Nc2ccc(F)cc2)sc1C(=O)NN` to `CCOC(=O)c1sc(NC(=O)Nc2ccccc2)nc1C`, the inhibition of growth at 10 µM rises from 2.23% to 6.4%.

`Cc1nc(NC(=O)NC2CCCCC2)sc1C(=O)NN` and `CCOC(=O)c1sc(NS(=O)(=O)c2ccccc2)nc1C` cannot be ordered by inhibition of growth at 10 µM: less than 10% for the first, less than 10% for the second.

test system: HCT-15; test: Cytotoxicity against human HCT15 cells assessed as growth inhibition at 10 uM after 48 hrs by SRB assay; assay type: functional; conditions: HCT-15, 48 h, read-out: GI; summary of the method: as §2

`Cc1nc(NC(=S)Nc2ccc(F)cc2)sc1C(=O)NN` and `CCOC(=O)c1sc(NC(=O)Nc2ccccc2)nc1C` cannot be ordered by inhibition of growth at 10 µM: less than 10% for the first, less than 10% for the second.

`Cc1nc(NC(=O)NC2CCCCC2)sc1C(=O)NN` and `CCOC(=O)c1sc(NS(=O)(=O)c2ccccc2)nc1C` cannot be ordered by inhibition of growth at 10 µM: 9.55% for the first, less than 10% for the second.

test system: HCT-116; test: Cytotoxicity against human HCT116 cells assessed as growth inhibition at 10 uM after 48 hrs by SRB assay; assay type: functional; conditions: HCT-116, 48 h, read-out: GI; summary of the method: as §2

First: Cc1nc(NC(=S)Nc2ccc(F)cc2)sc1C(=O)NN
Second: CCOC(=O)c1sc(NC(=O)Nc2ccccc2)nc1C
The inhibition of growth at 10 µM of the first is lower: 7.87% for the first, 16.3% for the second.

Going from `Cc1nc(NC(=O)NC2CCCCC2)sc1C(=O)NN` to `CCOC(=O)c1sc(NS(=O)(=O)c2ccccc2)nc1C`, the inhibition of growth at 10 µM rises from 16.3% to 43.1%.

test system: NCI-H226; test: Cytotoxicity against human NCI-H226 cells assessed as growth inhibition at 10 uM after 48 hrs by SRB assay; assay type: functional; conditions: NCI-H226, 48 h, read-out: GI; summary of the method: as §2

Going from `Cc1nc(NC(=S)Nc2ccc(F)cc2)sc1C(=O)NN` to `CCOC(=O)c1sc(NC(=O)Nc2ccccc2)nc1C`, the inhibition of growth at 10 µM rises from 5.35% to 11.3%.

`Cc1nc(NC(=O)NC2CCCCC2)sc1C(=O)NN` and `CCOC(=O)c1sc(NS(=O)(=O)c2ccccc2)nc1C` cannot be ordered by inhibition of growth at 10 µM: less than 10% for the first, less than 10% for the second.

test system: Aspergillus niger; test: Antifungal activity against Aspergillus niger assessed as growth inhibition at 1 mg/mL after 24 hrs by agar-cup diffusion method; assay type: functional, organism-based; conditions: not given; summary of the method: as §1

With `Cc1nc(NC(=S)Nc2ccc(F)cc2)sc1C(=O)NN` the “growth inhibition (GI)” value was “inactive”.
With `CCOC(=O)c1sc(NC(=O)Nc2ccccc2)nc1C` the “growth inhibition (GI)” value was “inactive”.
In the case of `Cc1nc(NC(=O)NC2CCCCC2)sc1C(=O)NN`, the “growth inhibition (GI)” value is reported as “inactive”.
For `CCOC(=O)c1sc(NS(=O)(=O)c2ccccc2)nc1C`, the “growth inhibition (GI)” value was “inactive”.

test system: Candida albicans; test: Fungicidal activity against Candida albicans ATCC 10231 after 18 hrs; assay type: functional; conditions: ATCC 10231, 18 h
Summary of the method: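 Continuation of the broth-dilution MIC test. A loopful from each tube without visible growth spread on a quarter of a Mueller-Hinton agar plate and incubated 18 h. Lowest concentration giving no growth on subculture taken as the MBC.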

First: Cc1nc(NC(=S)Nc2ccc(F)cc2)sc1C(=O)NN
Second: CCOC(=O)c1sc(NC(=O)Nc2ccccc2)nc1C
The MFC of the first is 2-fold lower: 12.5 µg/mL (≈ 38.4 µM) for the first, 25 µg/mL (≈ 81.9 µM) for the second.

In the case of `Cc1nc(NC(=O)NC2CCCCC2)sc1C(=O)NN`, the MFC is reported as 100 µg/mL (≈ 336 µM).

test system: Candida albicans; test: Antifungal activity against Candida albicans ATCC 10231 assessed as growth inhibition after 48 hrs by two-fold serial dilution assay; assay type: functional; conditions: ATCC 10231, 48 h
Summary of the method: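 Twofold serial broth dilution run on compounds giving inhibition zones of 13 mm or more. Organisms pre-grown in suitable broth at 37 °C, 24 h for bacteria and 48 h for fungi. Dilution series 200, 100, 50, 25, 12.5, 6.25. Each 5 mL tube inoculated with 0.1 mL and incubated 37 °C for 48 h. Tubes scored for presence or absence of growth.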

Going from `Cc1nc(NC(=S)Nc2ccc(F)cc2)sc1C(=O)NN` to `CCOC(=O)c1sc(NC(=O)Nc2ccccc2)nc1C`, the MIC rises from 12.5 µg/mL (≈ 38.4 µM) to 25 µg/mL (≈ 81.9 µM) (2-fold).

`Cc1nc(NC(=O)NC2CCCCC2)sc1C(=O)NN` showed an MIC of 50 µg/mL (≈ 168 µM).
